Experimental findings from ChEMBL document CHEMBL1649148, “Steady-state pharmacokinetics of abacavir in plasma and intracellular carbovir triphosphate following administration of abacavir at 600 milligrams once daily and 300 milligrams twice daily in human immunodeficiency virus-infected subjects” (Antimicrob Agents Chemother, 2009) are described below.

What all share (format): ADME, organism-based
Series [1] has as its system Homo sapiens. Kind of series: (§1) Drug level at the end of dosing interval in HIV infected patient at 600 mg QD by HPLC/MS/MS analysis. As to conditions: in vivo. Summed up:
(§2)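 Plasma abacavir at steady state in HIV-1-infected adults dosed orally 600 mg QD or 300 mg BID under fasting, serial samples predose to 24 h (plus 1 h) on days 1 and 11; validated HPLC-MS/MS, calibration 2.5–2,500 ng/ml; noncompartmental parameters from actual times, BID AUC0-24 taken as 2 × AUC0-τ.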

The nature of series [2]: (§3) AUC (0 to 24 hrs) in HIV infected patient at 600 mg QD by HPLC/MS/MS analysis. More on the design: dose 600 mg, time < 24 hr. As to conditions: human, plasma. A digest of the protocol:
as §2

Series [3] concerns Homo sapiens. In words: (§4) Drug level at the end of dosing interval in HIV infected patient at 300 mg BID by HPLC/MS/MS analysis. As to conditions: in vivo. A digest of the protocol:
as §2

For series [4], the species on record is Homo sapiens. In words: Ratio of AUC in HIV infected patient assessed as carbovir-triphosphate level per million cells to AUC in HIV infected patient at 600 mg QD by HPLC/MS/MS analysis. Conditions: in vivo. A digest of the protocol: (§5)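 Per-subject ratio of intracellular CBV-TP AUC0-24 (PBMC, fmol/million cells, LC-MS/MS) to plasma abacavir AUC0-24 (HPLC-MS/MS), both by noncompartmental analysis from serial samples over 24 h on days 1 and 11 of oral 600 mg QD or 300 mg BID dosing in fasted HIV-1-infected adults.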

The species entered for series [5] is Homo sapiens. In words: Ratio of AUC in HIV infected patient assessed as assessed as carbovir-triphosphate level per million cells to AUC in HIV infected patient at 300 mg BID by HPLC/MS/MS analysis. Conditions: in vivo. Summed up: as §5
The nature of series [6]: Cmax in HIV infected patient at 300 mg BID by HPLC/MS/MS analysis. As to conditions: human, in vivo. More on the design: dose 300 mg. A digest of the protocol: as §2
For series [7], the system named is Homo sapiens. The description is as §4. As to conditions: in vivo. A digest of the protocol: as §2
This is another data set of the same source.

Series [8] is described as follows: as §3. As to conditions: male, human, plasma. Also on record: time < 24 hr, dose 600 mg. Summed up: as §2
Series [9] can be described thus: Cmax in HIV infected patient at 600 mg QD by HPLC/MS/MS analysis. More on the design: dose 600 mg. As to conditions: human, in vivo. A digest of the protocol: as §2
Series [10] relates to Homo sapiens. The series is described as §1. As to conditions: in vivo. Summed up:
as §2
The source holds these as a separate data set.

Series [11] can be described thus: AUC (0 to 24 hrs) in HIV infected patient at 300 mg BID by HPLC/MS/MS analysis. More on the design: time < 24 hr, dose 300 mg. Conditions: human, plasma. A digest of the protocol:
as §2

The test system of series [12] is Homo sapiens. Described as §4. Conditions: in vivo. Summed up:
as §2
The source holds these as a separate data set.

The subject of series [13] is Homo sapiens. Described as §1. As to conditions: in vivo. Summed up:
as §2
This is another data set of the same source.

For series [14], the species on record is Homo sapiens. Kind of series: Ratio of AUC in HIV infected male patient assessed as assessed as carbovir-triphosphate level per million cells to AUC in HIV infected male patient at 300 mg BID by HPLC/MS/MS analysis. Conditions: in vivo. A digest of the protocol: as §5
For series [15], the species on record is Homo sapiens. In words: Ratio of AUC in HIV infected female patient assessed as assessed as carbovir-triphosphate level per million cells to AUC in HIV infected female patient at 300 mg BID by HPLC/MS/MS analysis. Conditions: in vivo. A digest of the protocol:
as §5

For series [16], the species on record is Homo sapiens. Kind of series: Ratio of AUC in HIV infected female patient assessed as carbovir-triphosphate level per million cells to AUC in HIV infected female patient at 600 mg QD by HPLC/MS/MS analysis. Conditions: in vivo. Summed up:
as §5

The species named for series [17] is Homo sapiens. In words: Ratio of AUC in HIV infected male patient assessed as carbovir-triphosphate level per million cells to AUC in HIV infected male patient at 600 mg QD by HPLC/MS/MS analysis. Conditions: in vivo. Summed up:
as §5

The species entered for series [18] is Homo sapiens. Kind of series: (§6) Cmax in HIV infected patient assessed as carbovir-triphosphate level per million cells at 600 mg QD by HPLC/MS/MS analysis. Conditions: in vivo. More on the design: dose 600 mg. Summed up: (§7)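 Steady-state crossover in HIV-1-infected adults, oral abacavir 600 mg QD or 300 mg BID, fasted ≥10 h before and 2 h after dosing; blood drawn predose and 2–24 h postdose on days 1 and 11. PBMC isolated, counted in duplicate, lysed in ice-cold 70% methanol; CBV-TP measured by LC-MS/MS after anion exchange and alkaline phosphatase hydrolysis, converted to fmol/million cells; noncompartmental analysis.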

The species named for series [19] is Homo sapiens. Kind of series: (§8) AUC (0 to 24 hrs) in HIV infected patient assessed as carbovir-triphosphate level per million cells at 600 mg QD by HPLC/MS/MS analysis. More on the design: dose 600 mg, time < 24 hr. As to conditions: in vivo. Summed up: as §7
Series [20] is filed under the species Homo sapiens. Kind of series: (§9) AUC (0 to 24 hrs) in HIV infected patient assessed as carbovir-triphosphate level per million cells at 300 mg BID by HPLC/MS/MS analysis. Also on record: time < 24 hr, dose 300 mg. Conditions: in vivo. A digest of the protocol:
as §7

For series [21], the species on record is Homo sapiens. In words: (§10) Cmax in HIV infected patient assessed as carbovir-triphosphate level per million cells at 300 mg BID by HPLC/MS/MS analysis. As to conditions: in vivo. Also on record: dose 300 mg. Summed up:
as §7

For series [22], the species on record is Homo sapiens. The description is as §9. Also on record: dose 300 mg, time < 24 hr. Conditions: in vivo. Summed up: as §7
The species named for series [23] is Homo sapiens. The description is as §10. Conditions: in vivo. More on the design: dose 300 mg. Summed up:
as §7
The source holds these as a separate data set.

In series [24] the test system is Homo sapiens. Kind of series: (§11) Drug level at end of dosing interval in HIV infected patient assessed as carbovir-triphosphate level per million cells at 300 mg BID by HPLC/MS/MS analysis. Conditions: in vivo. A digest of the protocol: as §7
The species entered for series [25] is Homo sapiens. In words: AUC (0 to 24 hrs) in HIV infected male patient assessed as carbovir-triphosphate level per million cells at 600 mg QD by HPLC/MS/MS analysis. As to conditions: in vivo. More on the design: dose 600 mg, time < 24 hr. Summed up: as §7
For series [26], the species on record is Homo sapiens. Described as §6. Also on record: dose 600 mg. As to conditions: in vivo. Summed up:
as §7
The source holds these as a separate data set.

Series [27] is filed under the species Homo sapiens. Kind of series: AUC (0 to 24 hrs) in HIV infected female patient assessed as carbovir-triphosphate level per million cells at 300 mg BID by HPLC/MS/MS analysis. Conditions: in vivo. Also on record: dose 300 mg, time < 24 hr.
For series [28], the species on record is Homo sapiens. Described as §10. Also on record: dose 300 mg. Conditions: in vivo. A digest of the protocol: as §7
The source holds these as a separate data set.

The subject of series [29] is Homo sapiens. The description is as §11. As to conditions: in vivo. A digest of the protocol: as §7
The source holds these as a separate data set.

The species named for series [30] is Homo sapiens. The series is described as §8. Also on record: dose 600 mg, time < 24 hr. As to conditions: in vivo. Summed up:
as §7
This is another data set of the same source.

The species named for series [31] is Homo sapiens. Described as §6. More on the design: dose 600 mg. Conditions: in vivo. Summed up: as §7
This is another data set of the same source.

Take `Nc1nc(NC2CC2)c2ncn([C@H]3C=C[C@@H](CO)C3)c2n1` [ABACAVIR]: the Ct in the series with Homo sapiens [1] was 0.009 µg/mL; in the series on Homo sapiens [3] it was 0.018 µg/mL; in the series with Homo sapiens [7], 0.015 µg/mL; in the series on Homo sapiens [10], 0.008 µg/mL; in the series with Homo sapiens [12], 0.026 µg/mL; in the series on Homo sapiens [13] it was 0.009 µg/mL. In addition, the AUC at 24 h amounted to 11700 ng·h/mL in series [2] (female); 8520 ng·h/mL in series [2]; 7260 ng·h/mL in [8]; 10900 ng·h/mL in [11] (female); 7900 ng·h/mL in [11]; 6740 ng·h/mL in series [11] (male). For the same compound, the “Ratio AUC” value in the series listed under Homo sapiens [4] is 123; in the series listed under Homo sapiens [5], 103; in the series listed under Homo sapiens [14], 102; in the series listed under Homo sapiens [15], 105; in the series filed under Homo sapiens [16] it was 158; in the series filed under Homo sapiens [17], 109. Also, the Cmax in series [6] came out at 1840 ng/mL; in [6] (male) it was 1590 ng/mL; in series [9] (female), 4830 ng/mL; in series [9], 3850 ng/mL; in series [9] (male), 3430 ng/mL.

As to `Nc1nc(=O)c2ncn([C@H]3C=C[C@@H](COP(=O)(O)OP(=O)(O)OP(=O)(O)O)C3)c2[nH]1` [CARBOVIR 5'-TRIPHOSPHATE, (-)-], the Cmax in the series filed under Homo sapiens [18] was found to be 114 fmol/10^6 cells; in the series listed under Homo sapiens [21], 58.5 fmol/10^6 cells; in the series filed under Homo sapiens [23], 49.3 fmol/10^6 cells; in the series listed under Homo sapiens [26] it was 86.5 fmol/10^6 cells; in the series filed under Homo sapiens [28] it was 82.5 fmol/10^6 cells; in the series listed under Homo sapiens [31], 198 fmol/10^6 cells. Further, the AUC in the series filed under Homo sapiens [19] was determined as 1051 h·fmol/million cells; in the series listed under Homo sapiens [20] it was 814 h·fmol/million cells; in the series listed under Homo sapiens [22], 688 h·fmol/million cells; in the series listed under Homo sapiens [25], 792 h·fmol/million cells; in the series filed under Homo sapiens [27] it was 1138 h·fmol/million cells; in the series listed under Homo sapiens [30] it was 1851 h·fmol/million cells. For the same compound, the AUC in the series filed under Homo sapiens [17] was 1051 fmol·h. Further, the figures for the Ct with Homo sapiens [24] and with Homo sapiens [29] were 18.7 fmol/10^6 cells and 37.2 fmol/10^6 cells, respectively.
